The results in this text go back to ChEMBL document CHEMBL1154155, “Novel 2,4,5-trisubstituted oxazole derivatives: synthesis and antiproliferative activity” (Eur J Med Chem, 2009).

The test system of the test is A-431. Description: Antiproliferative activity against human A431 cells after 48 hrs by MTT assay. It is filed as functional, cell-based. As to conditions: A-431, 48 h. An outline of the steps: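 Cells in complete medium seeded into 96-well plates, preincubated 24 h at 37 °C, 5% CO₂ before cytotoxicity assessment; absorbance read at 570 nm on plate reader.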

The term IC50 denotes the point on the concentration scale where inhibition reaches its midpoint. Lower therefore signals greater potency in that assay. `O=c1[nH]cc(F)c(=O)[nH]1` [FLUOROURACIL] had an IC50 of 18 nM.
